Test results published in ChEMBL document CHEMBL1151213, “Yucca schidigera bark: phenolic constituents and antioxidant activity” (J Nat Prod, 2004).

Key:
Format in all cases: functional
[1] = Antioxidant activity against beta-carotene and linoleic acid assessed as inhibition of bleaching of beta-carotene at 60 mins by autooxidation assay; set-up: concentration or dose not given beside the values
Outline: (§1)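 Heat-induced oxidation of an aqueous emulsion of β-carotene, linoleic acid and Tween 20, held at 50 °C for 3 h. β-Carotene bleaching was followed by A470 at intervals. AA = [1 − (A0 − At)/(A00 − A0t)] × 100, taking absorbances with and without test sample at start and at time t. Run in triplicate; BHT served as positive control.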

[2] = Antioxidant activity against ABTS radical assessed as TEAC units
Outline: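 ABTS radical cation solution diluted in PBS pH 7.4 to A734 0.70, equilibrated at 30 °C. Samples in methanol at 0.3, 0.5, 1, 1.5 and 2 mM; reaction started by adding diluted ABTS to sample. Percent inhibition of A734 versus methanol blank plotted against concentration, in triplicate. Value is Trolox concentration with the same capacity as 1 mM sample.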

[3] = Antioxidant activity against beta-carotene and linoleic acid assessed as inhibition of bleaching of beta-carotene at 120 mins by autooxidation assay; set-up: concentration or dose not given beside the values; outline: as §1

SMILES: O=C1Oc2cc(O)cc(/C=C/c3ccc(O)cc3)c2[C@@]12c1c(O)cc(O)cc1O[C@@H]2c1ccc(O)cc1
- Activity [1]: 52.6%
- Activity [2]: 0.96 mM
- Activity [3]: 72.1%

SMILES: COc1c(O)cc(/C=C/c2cc(O)cc(O)c2)c2c1OC(=O)[C@@]21c2c(O)cc(O)cc2O[C@@H]1c1ccc(O)cc1
- Activity [1]: 74.3%
- Activity [2]: 1.85 mM
- Activity [3]: 79.3%

SMILES: COc1c(O)cc(/C=C/c2cc(O)cc3c2[C@]2(C(=O)O3)c3c(O)cc(O)cc3O[C@@H]2c2ccc(O)cc2)cc1O
- inhibition [1]: 66.4%
- Activity [2]: 1.42 mM
- Activity [3]: 66.2%

SMILES: O=C1Oc2cc(O)c3c(c2[C@]12c1c(O)cc(O)cc1O[C@@H]2c1ccc(O)cc1)O[C@H](c1ccc(O)cc1)[C@H](O)C3
- Activity [1]: 24.4%
- Activity [2]: 1.79 mM
- Activity [3]: 51%

SMILES: COc1c(O)cc(/C=C/c2cc(O)cc3c2[C@@]2(C(=O)O3)c3c(O)cc(O)cc3O[C@@H]2c2ccc(O)cc2)cc1O
- Activity [1]: 59.5%
- Activity [2]: 1.6 mM
- Activity [3]: 71.7%

SMILES: COc1c(O)cc(/C=C/c2cc(O)cc(O)c2)cc1O
- Activity [1]: 3.1%
- Activity [2]: 2.25 mM
- Activity [3]: 2.9%

SMILES: O=C1Oc2cc(O)cc(/C=C/c3ccc(O)cc3)c2[C@]12c1c(O)cc(O)cc1O[C@@H]2c1ccc(O)cc1
- Activity [1]: 76.3%
- Activity [2]: 1.09 mM
- Activity [3]: 72.1%

SMILES: O=C1[C@@H](c2ccc(O)cc2)Oc2cc(O)cc(O)c2[C@@]12c1c(O)cc(O)cc1[C@H](O)[C@H]2c1ccc(O)cc1
- Activity [1]: 40.6%
- Activity [2]: 1.04 mM
- Activity [3]: 43.4%

SMILES: O=c1c(O)c(-c2ccc(O)c(O)c2)oc2cc(O)cc(O)c12
- Activity [2]: 2.6 mM

SMILES: Oc1ccc(/C=C/c2cc(O)cc(O)c2)cc1
- Activity [1]: 24.9%
- Activity [2]: 1.9 mM
- Activity [3]: 45.9%
